The text below walks through data of ChEMBL document CHEMBL1156916, “New fluorinated 1,2,4-benzothiadiazine 1,1-dioxides: discovery of an orally active cognitive enhancer acting through potentiation of the 2-amino-3-(3-hydroxy-5-methylisoxazol-4-yl)propionic acid receptors” (J Med Chem, 2010).

Activity calls are given as the source filed them. The rule behind the calls is not given here.

The test system of one series is Oocyte. As to the kind of experiment: Induction of amplitude current in Xenopus laevis oocytes assessed as 2 fold increase in AMPA-induced current by voltage clamp method. It counts as functional. In a few lines:
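Xenopus oocytes injected with poly(A+) mRNA from cortex of 15-day-old male Wistar rats, expressed 3 days at 18 °C. Two-electrode voltage clamp at -60 mV; 10 μM (S)-AMPA applied 30 s every 5 min. Compound given at increasing concentrations 45 s before, during and after AMPA; peak current compared with the same oocyte's control. EC2X is the 2-fold increase; n ≥ 3, mean ± SEM.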

Series [1] in a line: Dissociation constant, pKa of the compound. Type of series: physicochemical.
The test system of series [2] is Rattus norvegicus. As to the kind of experiment: Increase in memory in po dosed Wistar rat by object recognition test. It counts as functional, organism-based. An outline of the steps:
(§1)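 Male Wistar rats (220-330 g), three sessions: 2 min habituation, acquisition with two identical objects, then 3 min recognition with one object replaced by a novel one. Oral compound or vehicle given 1 h before each session. Discrimination index is novel minus familiar exploration time; n = 9-10 per dose; ANOVA plus Dunnett.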

Series [3] relates to Mus musculus. As to the kind of experiment: Toxicity in mouse at 30 mg/kg, ip. The conditions noted are these: in vivo.
The test system of series [4] is Hippocampus. As to the kind of experiment: Increase in AMPA-mediated postsynaptic response recorded in rat hippocampus CA1 region assessed as increase in excitatory postsynaptic field potential area at 50 uM. It counts as functional. In a few lines:
(§2)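 Rat hippocampal slices, Schaffer collateral stimulation with EPSfPs recorded in CA1; perfusion medium contains 1.2 mM Mg2+. Compound bath-applied for 10 min at successively increasing concentrations, with washout to recovery. Amplitude, area and half-width averaged over five pulses and normalized to five pre-drug responses (100%). Compared with vehicle by two-way ANOVA plus Dunnett.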

Series [5] relates to Rattus norvegicus. Put plainly: Increase in long term potentiation-evoked EPSfP amplitude in dentate gyrus of anesthetized Wistar rat hippocampus at 3 mg/kg, ip measured for 3 hrs. Type of series: functional, organism-based. The arrangement: dose 3 mg/kg. In a few lines: (§3)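 Male Wistar rats (300-400 g) anaesthetized with chloral hydrate 400 mg/kg ip; body temperature held at 36.6-37 °C. Perforant path stimulated, dentate gyrus recorded. After a 60 min baseline, compound or vehicle given ip; tetanus 60 min later (four 400 Hz bursts). Recorded for 3 h; EPSfP amplitude normalized to baseline; two-way ANOVA plus Dunnett.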

For series [6], the system named is Hippocampus. As to the kind of experiment: Increase in AMPA-mediated postsynaptic response recorded in rat hippocampus CA1 region assessed as increase in excitatory postsynaptic field potential area. It counts as functional, tissue-based. An outline of the steps: as §2
Series [7] concerns Rattus norvegicus. As to the kind of experiment: Increase in duration of long term potentiation in dentate gyrus of anesthetized Wistar rat hippocampus at 10 mg/kg, ip measured for 3 hrs. Type of series: functional, organism-based. The arrangement: dose 10 mg/kg. An outline of the steps: as §3
For series [8], the system named is Hippocampus. Put plainly: Increase in AMPA-mediated postsynaptic response recorded in rat hippocampus CA1 region assessed as increase in excitatory postsynaptic field potential amplituted at 50 uM. Type of series: functional. In a few lines:
as §2

The test system of series [9] is Mus musculus. Put plainly: Toxicity in mouse assessed as hypothermia at 30 mg/kg, po after 1.5 hrs. The following applies: in vivo.
The subject of series [10] is Rattus norvegicus. As to the kind of experiment: Increase in memory in Wistar rat at 0.03 to 1 mg/kg, po treated 60 mins before test session by object recognition test. It counts as functional, organism-based. An outline of the steps: as §1
In series [11] the test system is Hippocampus. Put plainly: Increase in AMPA-mediated postsynaptic response recorded in rat hippocampus CA1 region assessed as increase in excitatory postsynaptic field potential half width at 50 uM. Type of series: functional. In a few lines: as §2
The next series has as its system Liver microsomes. As to the kind of experiment: Metabolic stability in rat liver microsomes assessed as metabolite degradation after 30 mins at 37 degC by HPLC. It counts as ADME, Microsome. The conditions noted are these: 0.5 h. In a few lines:
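Phenobarbital-induced rat liver microsomes at 1 mg/mL protein with 200 μM substrate (methanol <1%), 37 °C, NADPH-generating system in pH 7.4 phosphate buffer. Incubated 30 min; T0 samples quenched with organic solvent. Metabolites resolved by RP-HPLC with ESI-MS/MS and identified against synthetic standards.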
Background: Liver microsomes are a subcellular fraction often used to study metabolism.

For series [12], the system named is Mus musculus. Put plainly: Toxicity in mouse at 10 to 30 mg/kg, ip by Irwin's test. It counts as organism-based. Also on record: dose 10-30 mg/kg, route intraperitoneal. The following applies: in vivo.

As to `O=[N+]([O-])c1ccc2c(c1)S(=O)(=O)NCN2CC(F)(F)F`, in the series with Oocyte, the EC amounted to 55 µM.
Still for that read-out and setting: under `COc1ccc2c(c1)S(=O)(=O)NCN2CCF` stands 71 µM; under `CCN1CNS(=O)(=O)c2cc(I)ccc21`, 95 µM; under `O=S1(=O)NCN(CCF)c2ccc(C(F)(F)F)cc21`, over 300 µM.
On the same count and under the same terms, under `CCN1CNS(=O)(=O)c2cc([N+](=O)[O-])ccc21` stands 16 µM.
On to `O=[N+]([O-])c1ccc2c(c1)S(=O)(=O)NCN2CCF`, for which, in the series with Oocyte, the EC was 27 µM. Further, the pKa (as a rule, the negative logarithm of the acid dissociation constant) in series [1] stood at 8.45.
In the case of `CCN1CNS(=O)(=O)c2cc(C(F)(F)F)ccc21`, the EC in the series with Oocyte is over 300 µM.
Take `CCN1CNS(=O)(=O)c2cc(Cl)cnc21`: in the series with Oocyte, the EC amounted to 28.3 µM.
Consider `O=S1(=O)NCN(CCF)c2ccc(Cl)cc21`, for which the outcome with Rattus norvegicus [2], in the series with Rattus norvegicus [5], with Rattus norvegicus [7] and in the series with Rattus norvegicus [10] was Active. Besides, the Activity entry in the series with Mus musculus [3] was “Non-toxic”; with Hippocampus [4], 66%; in the series on Hippocampus [6], “Dose-dependent effect”; in the series with Hippocampus [8], 23%; in the series with Mus musculus [9], “Toxic”; with Hippocampus [11], 47%. For the same compound, in the series with Oocyte, the EC came out at 6.7 µM. Also, the pKa in series [1] stood at 9.35. Besides, the Stability entry with Liver microsomes is listed as “Unstable”.
As for `CCN1CNS(=O)(=O)c2cc(Br)ccc21`, in the series with Oocyte, the EC was 29 µM.
For the compound `O=S1(=O)NCN(CCF)c2ccc(F)cc21`, in the series on Oocyte, the EC came to 3.6 µM.
The same measure, in the same setting: under `Cc1ccc2c(c1)S(=O)(=O)NCN2CCF` stands 47.5 µM.
For the compound `O=S1(=O)N=CNc2ccc(Cl)cc21`, in the series on Mus musculus [12], the Activity result is listed as “Non-toxic”.
As to `O=S1(=O)N[C@H]2CCCN2c2ccccc21`, in the series with Oocyte, the EC turned out to be 25 µM.
On the same count and under the same terms, under `NS(=O)(=O)c1cc2c(cc1Cl)NC(C1CC3C=CC1C3)NS2(=O)=O` (stereo unspecified) [CYCLOTHIAZIDE] stands 1.7 µM.
`CCN1CNS(=O)(=O)c2cc(Cl)ccc21` showed a pKa in series [1] of 9.33. Further, the Stability result in the series with Liver microsomes is given as “Unstable”.
`CCN1CNS(=O)(=O)c2cc(OC)ccc21`: the EC in the series on Oocyte was 68 µM.
The same measure, in the same setting: under `O=S1(=O)NCN(CC(F)F)c2ccc(Cl)cc21` stands 13.5 µM.
Consider `O=S1(=O)NCN(CCF)c2ccc(Br)cc21`, for which the EC with Oocyte is 17 µM.
Consider `O=S1(=O)NCN(CCO)c2ccc(Cl)cc21`, for which the EC in the series with Oocyte is 54 µM.
With `CCN1CNS(=O)(=O)c2cc(C)ccc21`, the EC in the series on Oocyte came out at 25 µM.
As for `O=S1(=O)N=CN(CCF)c2ccc(Cl)cc21`, the Activity entry in the series on Mus musculus [12] is recorded as “Non-toxic”.
Regarding `O=S1(=O)NCN(CC(F)(F)F)c2ccc(Cl)cc21`, in the series on Rattus norvegicus [2], the outcome was inactive. Besides, in the series with Mus musculus [3], the Activity entry is on record as “Non-toxic”. For the same compound, the EC in the series on Oocyte is 19 µM. This compound also registered a pKa in [1] of 9.01.
Regarding `O=S1(=O)NCN(CCF)c2ccc(I)cc21`, in the series on Oocyte, the EC stood at 120 µM.
